ChEMBL document CHEMBL4219111, “Multifunctional 5,6-dimethoxybenzo[d]isothiazol-3(2H)-one-N-alkylbenzylamine derivatives with acetylcholinesterase, monoamine oxidases and β-amyloid aggregation inhibitory activities as potential agents against Alzheimer's disease” (Bioorg Med Chem, 2018)

Assays:
Acetylcholinesterase = Acetylcholinesterase (Electrophorus electricus, UniProt O42275); test: Inhibition of Electrophorus electricus AChE using acetylthiocholine iodide as substrate measured after 15 mins by Ellman's method
Acetylcholinesterase, sequence (O42275 whole entry): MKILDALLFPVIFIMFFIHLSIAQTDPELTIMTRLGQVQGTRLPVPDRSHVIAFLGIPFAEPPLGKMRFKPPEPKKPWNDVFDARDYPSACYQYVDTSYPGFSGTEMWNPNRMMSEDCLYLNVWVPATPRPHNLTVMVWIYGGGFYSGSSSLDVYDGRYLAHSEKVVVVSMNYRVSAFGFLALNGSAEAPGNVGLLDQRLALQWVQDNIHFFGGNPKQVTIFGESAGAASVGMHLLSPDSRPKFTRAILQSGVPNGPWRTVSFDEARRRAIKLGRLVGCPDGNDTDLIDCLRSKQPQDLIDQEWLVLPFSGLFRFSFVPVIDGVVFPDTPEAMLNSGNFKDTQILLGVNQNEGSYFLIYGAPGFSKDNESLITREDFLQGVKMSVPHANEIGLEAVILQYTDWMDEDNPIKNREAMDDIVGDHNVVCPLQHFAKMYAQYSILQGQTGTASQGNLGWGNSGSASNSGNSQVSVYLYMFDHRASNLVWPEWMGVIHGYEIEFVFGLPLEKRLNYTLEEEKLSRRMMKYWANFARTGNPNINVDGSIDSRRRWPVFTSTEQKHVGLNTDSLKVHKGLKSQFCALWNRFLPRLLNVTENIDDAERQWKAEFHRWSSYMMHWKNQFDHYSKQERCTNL

Rattus norvegicus = species: Rattus norvegicus; test: Inhibition of rat serum BuChE using butyrylthiocholine iodide as substrate measured at 50 uM after 15 mins by Ellman's method relative to control
In short: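 Rat serum (25%) as enzyme source; modified Ellman method in […] pH 7.4 with 1 mmol/L butyrylthiocholine iodide and 0.2% DTNB; 37 °C for 15 min, absorbance at 405 nm. Percent inhibition at 50 µM test compound, each concentration in triplicate.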

[1] = Antioxidant activity assessed as trolox equivalents of AAPH radical scavenging activity at 5 uM preincubated for 15 mins followed by AAPH addition measured every min for 90 mins by ORAC-FL assay; format: functional
In short: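 ORAC-FL in 75 mM phosphate buffer pH 7.4, 200 µL final. Sample plus fluorescein (150 nM final) pre-incubated 15 min at 37 °C, then AAPH added (12 mM final). Fluorescence read every minute for 90 min, ex 485/em 535 nm, normalized to FL+AAPH blank. Trolox standard 1-8 µM final; values given as µM Trolox equivalent per µM compound. Duplicate wells, at least three independent assays.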

[2] = target: Amyloid-beta precursor protein (Homo sapiens) (UniProt P05067); test: Inhibition of self-induced aggregation of amyloid beta (1 to 42) (unknown origin) at 25 uM after 24 hrs by thioflavin T fluorescence-based fluorometric method relative to control
Amyloid-beta precursor protein (Homo sapiens), sequence (P05067 whole entry): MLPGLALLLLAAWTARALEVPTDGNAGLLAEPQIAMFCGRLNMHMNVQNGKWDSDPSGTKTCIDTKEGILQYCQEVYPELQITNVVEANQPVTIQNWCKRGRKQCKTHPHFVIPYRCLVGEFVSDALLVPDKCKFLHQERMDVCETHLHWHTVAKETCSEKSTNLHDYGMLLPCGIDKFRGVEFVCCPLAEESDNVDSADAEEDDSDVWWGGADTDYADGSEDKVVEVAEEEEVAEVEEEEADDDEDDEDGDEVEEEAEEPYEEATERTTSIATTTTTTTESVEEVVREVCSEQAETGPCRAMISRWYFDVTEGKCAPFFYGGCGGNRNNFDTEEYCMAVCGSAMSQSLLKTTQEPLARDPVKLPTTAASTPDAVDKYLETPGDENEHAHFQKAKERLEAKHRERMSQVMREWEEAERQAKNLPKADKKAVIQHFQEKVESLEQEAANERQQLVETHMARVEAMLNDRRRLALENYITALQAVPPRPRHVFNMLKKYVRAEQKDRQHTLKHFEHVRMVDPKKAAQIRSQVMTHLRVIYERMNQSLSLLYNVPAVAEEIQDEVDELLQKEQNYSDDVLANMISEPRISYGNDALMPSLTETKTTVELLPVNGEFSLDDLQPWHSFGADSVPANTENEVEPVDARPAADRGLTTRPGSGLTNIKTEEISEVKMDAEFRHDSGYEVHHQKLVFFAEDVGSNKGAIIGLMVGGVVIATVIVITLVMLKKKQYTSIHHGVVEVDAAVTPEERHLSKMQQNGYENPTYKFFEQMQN
In short: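 Aβ1-42 pretreated in HFIP 24 h at room temperature, dried, redissolved in DMSO. Peptide (25 µM final) incubated with compound (25 µM final) in 50 mM phosphate pH 7.4 for 24 h at 37 °C. ThT (5 µM) added in 50 mM glycine-NaOH pH 8.5; fluorescence read at ex 446/em 490 nm. Inhibition = (1 − IFi/IFc)×100 after background subtraction, triplicate.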

[3] = target: T1, Amine oxidase [flavin-containing] A (Homo sapiens, UniProt P21397); test: Inhibition of recombinant human MAO-A using kynuramine as substrate after 30 mins by fluorescence assay
T1 sequence (P21397 whole entry): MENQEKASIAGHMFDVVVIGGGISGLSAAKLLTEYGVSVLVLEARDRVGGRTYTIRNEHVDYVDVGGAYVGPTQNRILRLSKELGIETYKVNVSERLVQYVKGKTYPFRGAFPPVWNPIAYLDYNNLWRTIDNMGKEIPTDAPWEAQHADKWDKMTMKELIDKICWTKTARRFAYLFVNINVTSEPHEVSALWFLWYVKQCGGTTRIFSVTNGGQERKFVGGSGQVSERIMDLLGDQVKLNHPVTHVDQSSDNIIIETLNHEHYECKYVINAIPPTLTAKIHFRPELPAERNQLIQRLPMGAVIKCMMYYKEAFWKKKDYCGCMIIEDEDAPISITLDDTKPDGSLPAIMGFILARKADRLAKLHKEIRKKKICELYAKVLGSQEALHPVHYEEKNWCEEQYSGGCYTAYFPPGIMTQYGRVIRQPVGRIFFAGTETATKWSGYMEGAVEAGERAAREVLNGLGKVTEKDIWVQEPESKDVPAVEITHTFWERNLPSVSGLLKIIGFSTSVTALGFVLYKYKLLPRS

[4] = target: T2, Amine oxidase [flavin-containing] B (Homo sapiens, UniProt P27338); test: Inhibition of recombinant human MAO-B using kynuramine as substrate after 30 mins by fluorescence assay
T2 sequence (P27338 whole entry): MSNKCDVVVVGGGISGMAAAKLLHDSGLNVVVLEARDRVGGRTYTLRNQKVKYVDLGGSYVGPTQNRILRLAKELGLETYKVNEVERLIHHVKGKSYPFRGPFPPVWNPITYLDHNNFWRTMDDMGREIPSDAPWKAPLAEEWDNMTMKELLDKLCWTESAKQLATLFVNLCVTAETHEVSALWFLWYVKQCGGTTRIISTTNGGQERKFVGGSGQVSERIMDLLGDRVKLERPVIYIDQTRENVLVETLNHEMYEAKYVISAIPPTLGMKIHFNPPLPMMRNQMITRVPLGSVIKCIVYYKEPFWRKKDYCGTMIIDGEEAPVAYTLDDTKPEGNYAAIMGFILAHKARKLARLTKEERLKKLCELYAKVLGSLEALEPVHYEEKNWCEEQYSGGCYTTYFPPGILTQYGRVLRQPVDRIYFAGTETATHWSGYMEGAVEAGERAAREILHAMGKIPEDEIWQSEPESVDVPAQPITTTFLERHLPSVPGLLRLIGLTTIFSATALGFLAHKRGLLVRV

Homo sapiens = species: Homo sapiens; test: Selectivity index, ratio of IC50 for recombinant human MAO-A to IC50 for recombinant human MAO-B
In short: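 Ratio of IC50s, each from a sigmoidal curve of initial kynuramine oxidation rate versus log inhibitor concentration. Curves used six concentrations within 0-100 µM, spanning at least three orders of magnitude. IC50s determined in triplicate.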

[5] = target: T2, Amine oxidase [flavin-containing] B; test: Inhibition of recombinant human MAO-B at 10 uM using kynuramine as substrate after 30 mins by fluorescence assay relative to control; conditions: 0.5 h
In short: (§1)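 Recombinant human MAO-A or MAO-B, kynuramine substrate (45 µM for MAO-A, 30 µM for MAO-B), in 100 mM potassium phosphate pH 7.40 with 20.2 mM KCl and under 4% DMSO. Enzyme (7.5 µg/mL) starts the reaction; 30 min at 37 °C. Stopped with NaOH plus water, centrifuged, supernatant fluorescence read at ex 310/em 400 nm. Percent inhibition at 10 µM.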

[6] = target: T1, Amine oxidase [flavin-containing] A; test: Inhibition of recombinant human MAO-A at 10 uM using kynuramine as substrate after 30 mins by fluorescence assay relative to control; conditions: 0.5 h; in short: as §1

## CCN(CCCCCCn1sc2cc(OC)c(OC)cc2c1=O)Cc1ccc(N(C)C)cc1
Acetylcholinesterase
  IC50: 6.5 µM
Rattus norvegicus
  inhibition: 22.7%
[1]
  Activity: 1.92 equiv
[2]
  inhibition: 33.4%
[3]
  IC50: 7.1 µM
[4]
  IC50: 12.4 µM
Homo sapiens
  Ratio IC50: 0.57

## CCN(CCCCn1sc2cc(OC)c(OC)cc2c1=O)Cc1ccc(N(C)C)cc1
Acetylcholinesterase
  IC50: 8.85 µM
Rattus norvegicus
  inhibition: 23.2%
[1]
  Activity: 2.14 equiv
[2]
  inhibition: 32.5%
[3]
  IC50: 15.9 µM
[4]
  IC50: 18.8 µM
Homo sapiens
  Ratio IC50: 0.85

## COc1cc2sn(CCCN(C)Cc3ccccc3)c(=O)c2cc1OC
Acetylcholinesterase
  IC50: 7.5 µM
Rattus norvegicus
  inhibition: 11.5%
[1]
  Activity: 0.91 equiv
[2]
  inhibition: 7.6%
[3]
  IC50: 6.9 µM
[5]
  inhibition at 10 µM: 44.4%

## CCN(CCCn1sc2cc(OC)c(OC)cc2c1=O)Cc1ccc(N(C)C)cc1
Acetylcholinesterase
  IC50: 12.9 µM
Rattus norvegicus
  inhibition: 9.6%
[1]
  Activity: 0.58 equiv
[2]
  inhibition: 13.4%
[3]
  IC50: 11.3 µM
[5]
  inhibition at 10 µM: 40.1%

## COc1ccccc1CN(C)CCCCCCN1C(=O)c2cc(OC)c(OC)cc2S1(=O)=O
Acetylcholinesterase
  IC50: 1.02 µM
Rattus norvegicus
  inhibition: < 5%
[1]
  Activity: 0.16 equiv
[2]
  inhibition: 23.9%
[6]
  inhibition at 10 µM: 28.1%
[5]
  inhibition at 10 µM: 29.2%

## COc1cc2sn(CCCCN(C)Cc3ccccc3)c(=O)c2cc1OC
Acetylcholinesterase
  IC50: 1.2 µM
Rattus norvegicus
  inhibition: 14.7%
[1]
  Activity: 0.21 equiv
[2]
  inhibition: 17.3%
[3]
  IC50: 8.9 µM
[4]
  IC50: 19.7 µM
Homo sapiens
  Ratio IC50: 0.45

## COc1ccccc1CN(C)CCCn1sc2cc(OC)c(OC)cc2c1=O
Acetylcholinesterase
  IC50: 12 µM
Rattus norvegicus
  inhibition: 10.8%
[1]
  Activity: 0.83 equiv
[2]
  inhibition: 21.8%
[3]
  IC50: 9.4 µM
[5]
  inhibition at 10 µM: 48.6%

## CCN(CCCn1sc2cc(OC)c(OC)cc2c1=O)Cc1ccccc1N(C)C
Acetylcholinesterase
  IC50: 9.7 µM
Rattus norvegicus
  inhibition: 27.9%
[1]
  Activity: 0.22 equiv
[2]
  inhibition: 19.8%
[3]
  IC50: 16.6 µM
[5]
  inhibition at 10 µM: 45.4%

## CCN(CCCCCCn1c(=O)c2cc(OC)c(OC)cc2[s+]1[O-])Cc1ccccc1 (centres undefined)
Acetylcholinesterase
  IC50: 0.38 µM
Rattus norvegicus
  inhibition: 8.1%
[1]
  Activity: 0.23 equiv
[2]
  inhibition: 29.2%
[6]
  inhibition at 10 µM: 21.5%
[5]
  inhibition at 10 µM: 14.6%

## CCN(CCCn1sc2cc(OC)c(OC)cc2c1=O)Cc1ccccc1OC
Acetylcholinesterase
  IC50: 8.3 µM
Rattus norvegicus
  inhibition: 18.9%
[1]
  Activity: 0.82 equiv
[2]
  inhibition: 12.4%
[3]
  IC50: 15.5 µM
[5]
  inhibition at 10 µM: 37%

## CCN(CCCCn1sc2cc(OC)c(OC)cc2c1=O)Cc1ccccc1N(C)C
Acetylcholinesterase
  IC50: 7.1 µM
Rattus norvegicus
  inhibition: 32.6%
[1]
  Activity: 0.34 equiv
[2]
  inhibition: 11.7%
[3]
  IC50: 9.9 µM
[5]
  inhibition at 10 µM: 46.5%

## CCN(CCCn1sc2cc(OC)c(OC)cc2c1=O)Cc1ccccc1
Acetylcholinesterase
  IC50: 6.65 µM
Rattus norvegicus
  inhibition: 12.3%
[1]
  Activity: 0.84 equiv
[2]
  inhibition: 19.6%
[3]
  IC50: 9.9 µM
[5]
  inhibition at 10 µM: 46.3%

## COc1ccccc1CN(C)CCCCCCn1sc2cc(OC)c(OC)cc2c1=O
Acetylcholinesterase
  IC50: 0.61 µM
Rattus norvegicus
  inhibition: 28.8%
[1]
  Activity: 0.26 equiv
[2]
  inhibition: 20.2%
[3]
  IC50: 19.9 µM
[4]
  IC50: 13.7 µM
Homo sapiens
  Ratio IC50: 1.45

## COc1cc2s[nH]c(=O)c2cc1OC
Acetylcholinesterase
  IC50: 34.9 µM
Rattus norvegicus
  inhibition: 10.3%
[1]
  Activity: 0.29 equiv
[2]
  inhibition: 12.2%
[3]
  IC50: 21 µM
[5]
  inhibition at 10 µM: 14%

## CCN(CCCCCCN1C(=O)c2cc(OC)c(OC)cc2S1(=O)=O)Cc1ccccc1
Acetylcholinesterase
  IC50: 13.1 µM
Rattus norvegicus
  inhibition: 35.7%
[1]
  Activity: 0.2 equiv
[2]
  inhibition: 6%
[6]
  inhibition at 10 µM: 30.2%
[5]
  inhibition at 10 µM: 38.9%

## CCN(CCCCn1sc2cc(OC)c(OC)cc2c1=O)Cc1ccccc1OC
Acetylcholinesterase
  IC50: 4.99 µM
Rattus norvegicus
  inhibition: 36.4%
[1]
  Activity: 0.3 equiv
[2]
  inhibition: 21.1%
[3]
  IC50: 9.6 µM
[4]
  IC50: 19.4 µM
Homo sapiens
  Ratio IC50: 0.49

## CCN(CCCCn1sc2cc(OC)c(OC)cc2c1=O)Cc1ccccc1
Acetylcholinesterase
  IC50: 0.8 µM
Rattus norvegicus
  inhibition: 21.8%
[1]
  Activity: 0.53 equiv
[2]
  inhibition: 9.4%
[3]
  IC50: 19.9 µM
[4]
  IC50: 20.1 µM
Homo sapiens
  Ratio IC50: 0.99

## COc1cc2sn(CCCCCCN(C)Cc3ccccc3)c(=O)c2cc1OC
Acetylcholinesterase
  IC50: 0.35 µM
Rattus norvegicus
  inhibition: 23.1%
[1]
  Activity: 0.29 equiv
[2]
  inhibition: 4.3%
[3]
  IC50: 23 µM
[4]
  IC50: 13.2 µM
Homo sapiens
  Ratio IC50: 1.74

## CCN(CCCCCCn1sc2cc(OC)c(OC)cc2c1=O)Cc1ccccc1N(C)C
Acetylcholinesterase
  IC50: 0.56 µM
Rattus norvegicus
  inhibition: 46.8%
[1]
  Activity: 0.35 equiv
[2]
  inhibition: 31.2%
[3]
  IC50: 3.4 µM
[4]
  IC50: 19.6 µM
Homo sapiens
  Ratio IC50: 0.17

## COc1ccccc1CN(C)CCCCn1sc2cc(OC)c(OC)cc2c1=O
Acetylcholinesterase
  IC50: 5.9 µM
Rattus norvegicus
  inhibition: 25.5%
[1]
  Activity: 0.39 equiv
[2]
  inhibition: 11.7%
[3]
  IC50: 7.1 µM
[4]
  IC50: 19.2 µM
Homo sapiens
  Ratio IC50: 0.37
